The values below come from ChEMBL document CHEMBL4196009, “Novel vitexin-inspired scaffold against leukemia” (Eur J Med Chem, 2018).

Assay [1] is filed under the species Homo sapiens. Nature of the assay: Inhibition of RNA polymerase 2 C-terminal domain phosphorylation at Ser2 residue in human KOPN8 cells at 100 uM pre-treated with NAC for 1 hr and measured after 3 hrs by Western blot analysis relative to control. The format is cell-based. In a few lines:
(§1)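 KOPN-8 cells were exposed to compound for 3 h and 24 h, with or without N-acetylcysteine added to a parallel set as antioxidant. Lysates were analysed by Western blot for cleaved PARP, Mcl-1, Ser-2-phosphorylated RNAPII CTD, cMyc, total Rb and pRb. Signals were compared against controls for dose-dependent change.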
For orientation: Immunoblotting shows a protein as a band on a membrane.

Assay [2] relates to KOPN-8. Put plainly: Induction of apoptosis in human KOPN8 cells assessed as late apoptotic cells at 10 uM after 24 hrs by Annexin V-FITC/propidium iodide staining-based flow cytometry (reference value: 9.5%). The class given is functional. In a few lines:
(§2)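 KOPN-8 cells were treated for 24 h, with a DMSO vehicle control and a staurosporine positive control. Cells were stained with FITC-Annexin V and propidium iodide and analysed by flow cytometry. Quadrant gating separated viable, early apoptotic, late apoptotic (Q2) and necrotic populations.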
A general note: Flow cytometry measures light scatter and fluorescence of single cells or particles in a stream.

Assay [3] concerns the target T1, Retinoblastoma-associated protein (Homo sapiens) (UniProt P06400).
T1 sequence (whole entry): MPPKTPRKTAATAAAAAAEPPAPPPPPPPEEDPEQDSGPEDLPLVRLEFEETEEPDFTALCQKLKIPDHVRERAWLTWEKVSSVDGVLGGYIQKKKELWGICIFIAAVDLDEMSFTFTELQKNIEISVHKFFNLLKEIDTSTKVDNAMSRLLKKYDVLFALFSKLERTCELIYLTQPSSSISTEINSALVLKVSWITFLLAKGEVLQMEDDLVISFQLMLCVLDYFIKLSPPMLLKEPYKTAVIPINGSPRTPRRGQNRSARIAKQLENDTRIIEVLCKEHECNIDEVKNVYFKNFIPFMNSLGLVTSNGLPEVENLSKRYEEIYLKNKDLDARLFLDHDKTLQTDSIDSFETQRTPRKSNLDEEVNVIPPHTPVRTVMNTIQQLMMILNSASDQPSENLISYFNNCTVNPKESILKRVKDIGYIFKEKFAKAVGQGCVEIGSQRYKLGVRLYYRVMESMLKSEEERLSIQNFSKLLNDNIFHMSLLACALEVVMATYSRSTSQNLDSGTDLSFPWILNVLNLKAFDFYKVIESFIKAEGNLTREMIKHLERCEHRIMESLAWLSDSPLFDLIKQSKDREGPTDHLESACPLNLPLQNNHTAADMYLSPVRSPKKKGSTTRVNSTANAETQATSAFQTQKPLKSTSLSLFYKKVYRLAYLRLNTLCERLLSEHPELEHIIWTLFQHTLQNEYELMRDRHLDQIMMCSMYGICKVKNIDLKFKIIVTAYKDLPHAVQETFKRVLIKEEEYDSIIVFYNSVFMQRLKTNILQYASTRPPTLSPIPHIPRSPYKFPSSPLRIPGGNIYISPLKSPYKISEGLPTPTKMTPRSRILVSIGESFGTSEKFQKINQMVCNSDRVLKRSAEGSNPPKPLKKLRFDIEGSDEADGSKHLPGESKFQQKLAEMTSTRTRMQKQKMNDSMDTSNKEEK
Nature of the assay: Inhibition of Rb phosphorylation in human KOPN8 cells assessed as ratio of phosphorylated Rb to total Rb levels at 10 uM pre-treated with NAC for 1 hr and measured after 3 hrs by Western blot analysis relative to control. The class given is cell-based. Summed up:
(§3)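 KOPN-8 pre-B ALL cells were treated for 3 h and 24 h, with or without N-acetyl cysteine added to a parallel set of cells as an antioxidant/ROS quencher. Lysates were analysed by Western blot for phosphorylated Rb and total Rb. The same blots also probed PARP cleavage, Mcl-1, Ser-2-phosphorylated RNAPII CTD and cMyc.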

For assay [4], the species on record is Homo sapiens. Put plainly: Inhibition of RNA polymerase 2 C-terminal domain phosphorylation at Ser2 residue in human KOPN8 cells after 24 hrs by Western blot analysis. The class given is cell-based. Summed up:
as §1

Assay [5] has as its target T1, Retinoblastoma-associated protein (Homo sapiens). Put plainly: Inhibition of Rb phosphorylation in human KOPN8 cells assessed as ratio of phosphorylated Rb to total Rb levels at 10 uM after 3 hrs by Western blot analysis relative to control. The class given is cell-based. In a few lines: as §3
Assay [6] relates to KOPN-8. Put plainly: Induction of apoptosis in human KOPN8 cells assessed as effect on Mcl-1 level at 100 uM after 3 hrs by Western blot analysis relative to control. The format is functional. Summed up: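 KOPN-8 cells were treated at 10–100 µM final, with or without N-acetylcysteine co-addition, for 3 h and 24 h. Lysates were analysed by Western blot for PARP cleavage, Mcl-1, phospho-Ser2 RNAPII CTD, c-Myc, total Rb and pRb. Levels are relative to the vehicle control.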

In assay [7] the target is T1, Retinoblastoma-associated protein (Homo sapiens). Nature of the assay: Inhibition of Rb phosphorylation in human KOPN8 cells assessed as ratio of phosphorylated Rb to total Rb levels at 30 uM pre-treated with NAC for 1 hr and measured after 3 hrs by Western blot analysis relative to control. The format is cell-based. Summed up: as §3
Assay [8] is filed under the species Homo sapiens. Nature of the assay: Inhibition of RNA polymerase 2 C-terminal domain phosphorylation at Ser2 residue in human KOPN8 cells at 30 uM pre-treated with NAC for 1 hr and measured after 3 hrs by Western blot analysis relative to control. The format is cell-based. Summed up: as §1
For assay [9], the species on record is Homo sapiens. Put plainly: Inhibition of RNA polymerase 2 C-terminal domain phosphorylation at Ser2 residue in human KOPN8 cells at 100 uM pre-treated with NAC for 1 hr and measured after 24 hrs by Western blot analysis relative to control. The class given is cell-based. Summed up:
as §1

In assay [10] the test system is KOPN-8. Put plainly: Induction of apoptosis in human KOPN8 cells assessed as upregulation of cleaved PARP level at 100 uM pre-treated with NAC for 1 hr and measured after 24 hrs by Western blot analysis. The class given is functional, cell-based. Summed up: as §1
The test system of assay [11] is KOPN-8. Nature of the assay: Effect on c-Myc expression in human KOPN8 cells at 10 uM pre-treated with NAC for 1 hr and measured after 3 hrs by Western blot analysis relative to control. The class given is functional.
Assay [12] has as its system KOPN-8. Nature of the assay: Induction of apoptosis in human KOPN8 cells assessed as viable cells at 5 uM after 24 hrs by Annexin V-FITC/propidium iodide staining-based flow cytometry (reference value: 85.2%). The following applies: KOPN-8, 24 h, read-out: Activity. The class given is functional. Summed up: as §2
The test system of assay [13] is KOPN-8. Put plainly: Induction of apoptosis in human KOPN8 cells assessed as necrotic cells at 5 uM after 24 hrs by Annexin V-FITC/propidium iodide staining-based flow cytometry (reference value: 0.2%). The format is functional. In a few lines: as §2
For assay [14], the system named is KOPN-8. Put plainly: Induction of apoptosis in human KOPN8 cells assessed as upregulation of cleaved PARP level at 0.5 uM pre-treated with NAC for 1 hr and measured after 3 hrs by Western blot analysis. The class given is functional, cell-based. In a few lines: as §1
Assay [15] relates to SUP-B15. Put plainly: Induction of apoptosis in human SUP-B15 cells assessed as early apoptotic cells at 5 uM after 24 hrs by Annexin V-FITC/propidium iodide staining-based flow cytometry (reference value: 0.1%). The class given is functional.
The test system of assay [16] is KOPN-8. Put plainly: Induction of apoptosis in human KOPN8 cells assessed as early apoptotic cells at 5 uM after 24 hrs by Annexin V-FITC/propidium iodide staining-based flow cytometry (reference value: 0.1%). The class given is functional. In a few lines: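 KOPN-8 cells treated 24 h alongside a DMSO vehicle and a staurosporine (2.0 µM) positive control. Apoptosis was scored by FITC Annexin V / propidium iodide flow cytometry with quadrant gating (early, late apoptotic). DNA content was measured by PI staining to give the percentage of cells in G0/G1, S and G2/M. Groups were compared by t-test; error bars are SD.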

The structures appear in SMILES notation. Active and inactive are the calls of the source. The calls are words filed in the database; no cut-off is given here.

Take `COc1ccc(-c2c(I)c(=O)c3c(OC)cc(OC)cc3n2S(=O)(=O)c2ccc(OC)cc2)cc1`: the fold change (FC) in assay [1] worked out at 1.6; in assay [3], 1; in assay [5], 1; in assay [6], 0.6; in [7] it was 1; in assay [8], 0.9. The fold change (FC) in assay [9] amounted to 0.1; in assay [11] it was 0.9. Further, the Activity in assay [2] is 69.2%. For the same compound, in assay [4], the inhibition entry was “Dose-dependent effect”. Moreover, the outcome in assay [10] was Active.

As for `CN(C)C(=O)c1cc2cnc(Nc3ccc(N4CCNCC4)cn3)nc2n1C1CCCC1` [RIBOCICLIB], in assay [12], the viability at 5 µM came to 2.3%. The Activity in assay [13] is 0.3%; in assay [15], 0.3%; in assay [16] it was 0.5%. Besides, in assay [14], the outcome was inactive.
